# Experimental data from publication PMC4593509 (Medicinal chemistry research : an international journal for …, 2015).
# Where two headings read alike, the source gives them in different places.
# Legend:
# [1] = test system: HCC827; test: MTT assay, cell viability after 72 h; assay type: cell-based, human; conditions: read-out: IC50 (at day 3)
# Method in brief: (§1)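 Cells were kept in RPMI-1640 with 10% FBS at 37 °C and 5% CO₂, grown to confluency, seeded at 5,000–7,000 per well, and incubated 24 h. Medium was replaced with medium holding test compound, diluted from a 1% DMSO/water suspension, in six replicates each in triplicate. After 72 h, MTT in PBS was added for 4 h. Medium was then removed, formazan dissolved in DMSO, and OD read at 540 nm.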
# [2] = test system: NCI-H460; test: MTT assay, cell viability after 72 h; assay type: cell-based, human; conditions: read-out: IC50 (at day 3)
# Method in brief: as §1
# [3] = test system: NCI-H1975; test: MTT assay, cell viability after 72 h; assay type: cell-based, human; conditions: read-out: IC50 (at day 3)
# Method in brief: as §1
# [4] = test system: NSCLC cell lines NCI-H460, NCI-H1975, and HCC827; test: MTT assay, values stated for the whole panel of NSCLC cell lines; assay type: cell-based, human; conditions: for IC50: Homo sapiens, 72 h, read-out: IC50 values against the panel of cancer cell lines
# Method in brief: as §1
# [5] = Water solubility from a filtered saturated solution, by weight; assay type: physicochemical; conditions: for solubility: thermodynamic from solid
# [6] = test system: NCI-H460 cell line; test: Annexin V; assay type: cell-based, human; conditions: H460 cells
# Method in brief: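 NCI-H460 cells were seeded at 1×10^5 per well and left to adhere overnight. Test compound or cisplatin (40 µM) was diluted into medium from a 1% DMSO/water solution, and untreated controls got fresh medium, with 2 wells per treatment. After exposure, cells were washed twice in cold PBS and stained with FITC-Annexin V and PI in 1× binding buffer for 15 min at room temperature in the dark. Imaging used fluorescence microscopy at 10× and 20×.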
# [7] = test system: PARP and caspase-3 in NCI-H460 cells; test: Western blotting of apoptotic proteins caspase-3 and PARP; assay type: cell-based, human; conditions: 5 μM
# Method in brief: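 Confluent NCI-H460 cells, seeded at 1×10^5 per well in RPMI-1640 with 10% FBS and 1% pen-strep, were serum-starved 24 h, then treated. Cells were lysed in ice-cold Tris pH 7.5/Triton X-100 buffer with protease/phosphatase inhibitors. Equal lysate amounts were run on 4–12% SDS-PAGE and moved to PVDF, then probed with PARP, caspase-3 and GAPDH antibodies (1:1,000, 4 °C overnight) and HRP anti-rabbit (1:5,000). Detection was by ECL, with GAPDH reprobe for normalization and cisplatin lysates as control.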
# [8] = treatment 6 h, IC23 and cisplatin at 40 μM
SMILES,"IC50 ([1]; Homo sapiens, HCC827, 72 h) [µM]",IC50 [4] [µM],solubility ([5]; water) [µg/mL],"IC50 ([2]; Homo sapiens, NCI-H460, 72 h) [µM]","IC50 ([3]; Homo sapiens, NCI-H1975, 72 h) [µM]",further results
"Clc1ncn(CCc2cccc3ccccc23)c1Cl [Compound 16, 4,5-dichloro-1-(2-(naphthalen-1-yl)ethyl)-imidazole]",–,–,–,–,–,"IC50 ([1]; HCC827, 72 h exposure, MTT): > 30 µM; IC50 ([2]; NCI-H460, 72 h exposure, MTT): > 30 µM; IC50 ([3]; NCI-H1975, 72 h exposure, MTT): > 30 µM"
"CCCCCCCCCn1c[n+](Cc2ccc3ccccc3c2)c(Cl)c1Cl.[Br-] [Compound 8, 4,5-dichloro-3-(naphthalen-2-ylmethyl)-1-nonylimidazolium bromide]",3,≤ 10,300,10,3,–
"CCCCCn1c[n+](Cc2ccc3ccccc3c2)c(Cl)c1Cl.[Br-] [Compound 5, 4,5-dichloro-3-(naphthalen-2-ylmethyl)-1-pentylimidazolium bromide]",12,10 to 12,3100,10,12,–
"Cn1c(=O)c2c(n(C)c[n+]2Cc2ccc3ccccc3c2)n(C)c1=O.[I-] [Compound 15, 1,3,9-trimethyl-7-(naphthalen-2-ylmethyl)xanthinium iodide]",–,–,–,–,–,"IC50 ([1]; HCC827, 72 h exposure, MTT): > 30 µM; anti-tumor activity against the three cell lines ([4]; NCI-H460, NCI-H1975, HCC827, result in words): no observable anti-tumor activity; H2O solubility ([5]; water, saturated solution stirred for several hours, filtered): 2600 µg/mL; IC50 ([2]; NCI-H460, 72 h exposure, MTT): > 30 µM; IC50 ([3]; NCI-H1975, 72 h exposure, MTT): > 30 µM"
"CCCCn1c[n+](Cc2ccc3ccccc3c2)c(Cl)c1Cl.[Br-] [Compound 4, 1-butyl-4,5-dichloro-3-(naphthalen-2-ylmethyl)-imidazolium bromide]",12,–,5700,13,10,–
"CCCCCCCn1c[n+](Cc2ccc3ccccc3c2)c(Cl)c1Cl [Compound 7, 4,5-dichloro-1-heptyl-3-(naphthalen-2-ylmethyl)-imidazolium bromide]",6,≤ 10,–,6,4,–
"CCCCCCCCCCCCn1c[n+](Cc2ccc3ccccc3c2)c(Cl)c1Cl [Compound 9, 4,5-dichloro-1-dodecyl-3-(naphthalen-2-ylmethyl)-imidazolium bromide]",–,≤ 10,–,5,4,–
"Clc1c(Cl)[n+](Cc2ccc3ccccc3c2)cn1Cc1ccc2ccccc2c1.[Br-] [IC23, 4,5-dichloro-1,3-bis (naphthalen-2-ylmethyl)imidazolium bromide]",8,–,< 100,5,6,"stage of apoptosis (Annexin V / PI) ([6]; treatment 1 h, IC23 at 40 μM): early stage of apoptosis; stage of apoptosis (Annexin V / PI) ([6]; treatment 3 h, IC23 at 40 μM): latestage apoptotic cells; stage of apoptosis (Annexin V / PI) [6, 8]: end stage of apoptosis; PARP cleavage ([7]; H460 cell lysates, 12 h): presence of cleaved PARP; levels of procaspase-3 ([7]; H460 cell lysates, 12 h): substantial reduction; PARP-1 and procaspase-3 cleavage ([7]; H460 cells, 1 h): little PARP-1 and procaspase-3 cleavage"
"CCn1c[n+](Cc2ccc3ccccc3c2)c(Cl)c1Cl.[Br-] [Compound 1, 4,5-dichloro-1-ethyl-3-(naphthalen-2-ylmethyl)-imidazolium bromide]",> 30,≥ 19,13500,26,> 30,–
"CCCCCCn1c[n+](Cc2ccc3ccccc3c2)c(Cl)c1Cl.[Br-] [Compound 6, 4,5-dichloro-1-hexyl-3-(naphthalen-2-ylmethyl)-imidazolium bromide]",8,≤ 10,1400,5,5,–
"N.N.[Cl][Pt][Cl] [cisplatin, reference compound]",–,–,–,–,–,"IC50 ([1]; HCC827, 72 h exposure, MTT): 4 µM; stage of apoptosis (Annexin V / PI) [6, 8]: early-stage apoptosis; PARP-1 cleavage and amount of procaspase-3 ([7]; H460 cells, 36 h): both PARP-1 cleavage and a reduced amount of procaspase-3; IC50 ([2]; NCI-H460, 72 h exposure, MTT): 3 µM; IC50 ([3]; NCI-H1975, 72 h exposure, MTT): 10 µM"
"CC(C)n1c[n+](Cc2ccc3ccccc3c2)c(Cl)c1Cl.[Br-] [Compound 3, 4,5-dichloro-1-isopropyl-3-(naphthalen-2-ylmethyl)imidazolium bromide]",> 30,≥ 19,10800,> 30,20,–
"CCCn1c[n+](Cc2ccc3ccccc3c2)c(Cl)c1Cl.[Br-] [Compound 2, 4,5-dichloro-3-(naphthalen-2-ylmethyl)-1-propylimidazolium bromide]",> 30,≥ 19,5200,19,22,–

# Continued, in another order:
"IC50 ([1]; Homo sapiens, HCC827, 72 h) [µM]",IC50 [4] [µM],solubility ([5]; water) [µg/mL],"IC50 ([2]; Homo sapiens, NCI-H460, 72 h) [µM]","IC50 ([3]; Homo sapiens, NCI-H1975, 72 h) [µM]",SMILES,further results
> 30,–,–,12,14,"Clc1c(Cl)[n+](Cc2ccccc2)cn1CCc1cccc2ccccc12 [Compound 19, 3-benzyl-4,5-dichloro-1-(2-(naphthalen-1-yl)ethyl)-imidazolium bromide]",–
> 30,–,–,> 30,> 30,"Clc1c(Cl)[n+](Cc2ccccc2)cn1Cc1ccccc1 [Compound 10, 1,3-dibenzyl-4,5-dichloroimidazolium bromide]",–
9,–,–,4,6,"[Br-].c1ccc2cc(Cn3cc[n+](Cc4ccc5ccccc5c4)c3)ccc2c1 [Compound 12, 1,3-bis(naphthalen-2-ylmethyl)imidazolium bromide]","stage of apoptosis (Annexin V / PI) [6, 8]: early stages of apoptosis"
28,–,800,8,12,"Cn1c(=O)c2c(ncn2Cc2ccc3ccccc3c2)n(C)c1=O [Compound 14, 1,3-dimethyl-7-(naphthalen-2-ylmethyl)xanthine]",–
15,12 to 15,–,15,12,"Clc1c(Cl)[n+](Cc2ccc3ccccc3c2)cn1Cc1ccccc1 [Compound 11, 1-benzyl-4,5-dichloro-3-(naphthalen-2-ylmethyl)-imidazolium bromide]",–
11,–,400,8,8,"Clc1c(Cl)[n+](CCc2cccc3ccccc23)cn1CCc1cccc2ccccc12.[Br-] [Compound 17, 4,5-dichloro-1,3-bis(2-(naphthalen-1-yl)ethyl)-imidazolium bromide]",–
9,–,900,10,5,"Clc1c(Cl)[n+](Cc2ccc3ccccc3n2)cn1Cc1ccc2ccccc2c1.[Br-] [Compound 23, 4,5-dichloro-1-(naphthalen-2-ylmethyl)-3-(quinolin-2-ylmethyl)imidazolium bromide]",increase in aqueous solubility from IC23 ([5]; relative to IC23): ≥ 10 fold
9,–,–,4,7,"Clc1c(Cl)[n+](Cc2ccc3ccccc3c2)cn1CCc1ccc2ccccc2c1 [Compound 22, 4,5-dichloro-1-(2-(naphthalen-2-yl)ethyl)-3-(naphthalen-2-ylmethyl)-imidazolium bromide]",–
8,–,–,8,8,"Clc1c(Cl)[n+](CCc2ccc3ccccc3c2)cn1CCc1ccc2ccccc2c1 [Compound 21, 4,5-Dichloro-1,3-bis(2-(naphthalen-2-yl)ethyl)-imidazolium bromide]",–
> 30,–,–,> 30,> 30,"Clc1ncn(CCc2ccc3ccccc3c2)c1Cl [Compound 20, 4,5-dichloro-1-(2-(naphthalen-2-yl)ethyl)-imidazole]",–
7,–,100,5,6,"Clc1c(Cl)[n+](Cc2ccc3ccccc3c2)cn1CCc1cccc2ccccc12.[Br-] [Compound 18, 4,5-dichloro-1-(2-(naphthalen-1-yl)ethyl)-3-(naphthalen-2-ylmethyl)-imidazolium bromide]",water solubility compared to IC23 ([5]; result in words): did not show a significant increase
5,–,–,3,4,"c1ccc2cc(Cn3c[n+](Cc4ccc5ccccc5c4)c4ccccc43)ccc2c1 [Compound 13, 1,3-bis(naphthalen-2-ylmethyl)benzimidazolium bromide]",–
